# From ChEMBL document CHEMBL3576865, “Structure-activity relationships of lysophosphatidylserine analogs as agonists of G-protein-coupled receptors GPR34, P2Y10, and GPR174” (J Med Chem, 2015)
# Calls of active or inactive are those of the source. The calls are words filed in the database; no cut-off is given here.
# Molecular target: Putative P2Y purinoceptor 10 (Mus musculus) (UniProt Q8BFU7)
# Assay: Agonist activity at mouse P2Y10 receptor expressed in McA-RH7777 cells assessed as actin stress fiber formation at 1 uM after 30 mins by confocal microscopy
# Assay type: cell-based
# Summary of the method: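 McA-RH7777 cells stably expressing mouse P2Y10, or mock retrovirus-infected, were grown on collagen I and serum-starved 1 h. They were stimulated with 1 μM compound in serum-free DMEM containing 0.01% fatty-acid-free BSA. […] F-actin fibers were imaged by confocal microscopy.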
# Sequence of Putative P2Y purinoceptor 10 (Mus musculus) (Q8BFU7 whole entry): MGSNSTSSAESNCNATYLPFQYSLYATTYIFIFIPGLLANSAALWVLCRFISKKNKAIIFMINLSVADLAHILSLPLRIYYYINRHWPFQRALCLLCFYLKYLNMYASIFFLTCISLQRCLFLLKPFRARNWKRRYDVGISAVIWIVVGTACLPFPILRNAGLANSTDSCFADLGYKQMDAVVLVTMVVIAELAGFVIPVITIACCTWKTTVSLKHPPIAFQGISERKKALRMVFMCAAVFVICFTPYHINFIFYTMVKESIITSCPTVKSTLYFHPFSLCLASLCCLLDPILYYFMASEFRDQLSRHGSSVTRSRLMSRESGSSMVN
row,Structure (SMILES),Activity
1,CCCCCCCC/C=C\CCCCCCCC(=O)OC[C@@H](O)COP(=O)(O)OC[C@H](N)C(=O)O,Active
2,CCCCCCCCCCCOc1cccc(CCC(=O)NC[C@@H](O)COP(=O)(O)O[C@@H](C)[C@H](N)C(=O)O)c1,inactive
3,CCCCCCCCCCCOc1ccccc1CCC(=O)OCC(F)(F)COP(=O)(O)OC[C@H](N)C(=O)O,Active
4,CCCCCCCCCCCOc1ccccc1CCC(=O)OCCCOP(=O)(O)OC[C@H](N)C(=O)O,Active
